In ChEMBL document CHEMBL3124880, “4-(3-Chloro-5-(trifluoromethyl)pyridin-2-yl)-N-(4-methoxypyridin-2-yl)piperazine-1-carbothioamide (ML267), a potent inhibitor of bacterial phosphopantetheinyl transferase that attenuates secondary metabolism and thwarts bacterial growth” (J Med Chem, 2014):
Activity calls are given as the source filed them.

How the values were obtained:
Escherichia coli [1] = assay: Antibacterial activity against Escherichia coli JW0451 containing lesion in acrB locus assessed as growth inhibition at 12.5 ug/mL after 16 to 20 hrs by broth dilution method; format: functional, organism-based
How it was run: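 E. coli BW25113 (wild type) and JW0451 (ΔacrB) tested by broth dilution in cation-adjusted Mueller Hinton II, ~1×10^3 cfu, 16–20 h. Growth shown with resazurin. Checkerboard combination with the efflux inhibitor PAβN in the wild type.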

Candida albicans = assay: Antifungal activity against fluconazole-sensitive Candida albicans ATCC 90028 assessed as growth inhibition at 0.8 to 100 ug/mL after 48 hrs by resazurin dye-based assay; format: functional, organism-based
How it was run: (§1)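 Broth microdilution. Test article from 1 μL DMSO in 50 μL cation-adjusted Mueller Hinton II (bacteria) or RPMI 1640 (fungi), plus ~1×10^3 cfu inoculum in the same medium. Incubated 16–20 h at 30–37 °C (48 h for fungi). MIC scored visually as the first well without growth; resazurin added for imaging.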

Pseudomonas aeruginosa = assay: Antibacterial activity against Pseudomonas aeruginosa ATCC 9028 assessed as growth inhibition at 0.8 to 100 ug/mL after 16 to 20 hrs by resazurin dye-based assay; format: functional, organism-based; how it was run: as §1
Escherichia coli [2] = assay: Antibacterial activity against Escherichia coli BW25113 assessed as growth inhibition at 0.8 to 100 ug/mL after 16 to 20 hrs by resazurin dye-based assay; format: functional; how it was run: as §1
Escherichia coli [3] = assay: Antibacterial activity against Escherichia coli K-12 assessed as growth inhibition at 0.8 to 100 ug/mL after 16 to 20 hrs by resazurin dye-based assay; format: functional, organism-based; how it was run: as §1
Staphylococcus aureus [4] = assay: Antibacterial activity against community-acquired methicillin-resistant Staphylococcus aureus BAA-1717 assessed as growth inhibition at 0.8 to 100 ug/mL after 16 to 20 hrs by resazurin dye-based assay; format: functional, organism-based
How it was run: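 Broth microdilution. Inoculum from overnight liquid cultures or 2-day colonies, ~1 × 10^3 cfu per well. Compound in DMSO added to cation-adjusted Mueller Hinton II broth (bacteria) or RPMI 1640 (fungi). Incubated at 30–37 °C for 16–20 h, or 48 h for fungi.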

Staphylococcus aureus [5] = assay: Antibacterial activity against methicillin-sensitive Staphylococcus aureus ATCC 6538 assessed as growth inhibition at 0.8 to 100 ug/mL after 16 to 20 hrs by resazurin dye-based assay; format: functional, organism-based; how it was run: as §1
[6] = Inhibition of Bacillus subtilis Sfp-PPTase using rhodamine-CoA/BHQ-2-YbbR as substrate preincubated for 15 mins followed by substrate addition by HTS assay
Bacillus subtilis [7] = assay: Antibacterial activity against Bacillus subtilis 168 assessed as disruption of cell membrane integrity at 10 times MIC after 15 mins by Syto9/propidium iodide staining-based BacLight LIVE/DEAD microscopic analysis; format: functional, organism-based; conditions: subsp. subtilis str. 168
Staphylococcus aureus [8] = assay: Antibacterial activity against Staphylococcus aureus BK2395 isolated from kidney of 30 mg/kg, ip compound-treated Swiss Webster mouse septicemia model assessed as growth inhibition; format: functional, organism-based; set-up: dose 30 mg/kg
How it was run: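 Bacteria harvested from the kidneys of septic mice treated with vehicle or compound, five isolates taken per crude sample. MICs measured in parallel with the parental USA500 strain.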

[9] = Protein binding in plasma (unknown origin) by equilibrium dialysis; format: ADME, cell-free
Staphylococcus aureus [10] = assay: Antibacterial activity against Staphylococcus aureus BK2395 assessed as growth inhibition in presence of calf serum; format: functional
Mus musculus = assay: Toxicity in CD-1 mouse at 30 mg/kg, ip measured over 24 hrs; format: organism-based; set-up: dose 30 mg/kg, route intraperitoneal; conditions: in vivo
How it was run: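 Male CD1 mice, 6–8 weeks old, given 30 mg/kg ip in 5% DMSO/10% Solutol/water. Clinical observations recorded over 24 h.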

[11] = Mean residence time required for 63.2% elimination of drug in CD-1 mouse at 3 mg/kg, iv; format: ADME, organism-based; set-up: dose 3 mg/kg, route intravenous; conditions: in vivo
How it was run: (§2)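 Male CD1 mice, 6–8 weeks old, given 3 mg/kg iv as a solution in 5% DMSO/10% Solutol in water. Plasma sampled at eight time points over 24 h, in triplicate; MRT defined as time to eliminate 63.2% of the iv dose.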

[12] = Volume of distribution in CD-1 mouse at 3 mg/kg, iv; format: ADME, organism-based; set-up: dose 3 mg/kg, route intravenous; conditions: in vivo; how it was run: as §2
[13] = AUC (infinity) in CD-1 mouse at 30 mg/kg, ip; format: ADME, organism-based; set-up: time infinity, dose 30 mg/kg, route intraperitoneal; conditions: plasma
How it was run: (§3)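 Male CD1 mice, 6–8 weeks old. Dosed iv at 3 mg/kg or ip at 30 mg/kg as a solution in 5% DMSO/10% Solutol in water. Plasma sampled in triplicate at eight time points over 24 h.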

[14] = Cmax in CD-1 mouse at 30 mg/kg, ip; format: ADME, organism-based; set-up: dose 30 mg/kg, route intraperitoneal; conditions: in vivo; how it was run: as §3
[15] = Half life in CD-1 mouse at 3 mg/kg, iv; format: ADME, organism-based; set-up: dose 3 mg/kg, route intravenous; conditions: in vivo; how it was run: as §3
[16] = Metabolic stability in mouse plasma at 2 hrs; format: ADME, cell-free; conditions: read-out: Stability
How it was run: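 Compound incubated in mouse plasma; stability measured at 2 h (Pharmaron).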

[17] = Permeability of the compound by PAMPA; format: physicochemical
[18] = Chemical stability of the compound in aqueous media at pH 2 to 9 at room temperature measured over 5 hrs by LC/MS analysis; format: physicochemical; conditions: buffer, pH 2, 5 h
How it was run: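 Compound held in aqueous media over pH 2–9 and in PBS and HEPES buffers, then monitored for degradation.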

Bacillus subtilis [19] = assay: Antibacterial activity against Bacillus subtilis OKB105 assessed as effect on doubling time in log phase at 0.53 to 1.1 ug/mL after 28 hrs; format: functional, organism-based
How it was run: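 B. subtilis OKB105 cultured with compound at 0.53 or 1.1 µg/mL against a vehicle control. Culture density and surfactin titer sampled periodically over 28 h.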

Bacillus subtilis [20] = assay: Antibacterial activity against Bacillus subtilis OKB105 assessed as inhibition of surfactin production at 1.1 ug/mL after 28 hrs by LC-MS analysis relative to vehicle-treated control; format: functional; conditions: OKB105, 28 h
How it was run: (§4)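 B. subtilis OKB105 cultures grown with sublethal compound concentrations. Culture growth and surfactin titer measured periodically over 28 h; titer expressed relative to vehicle control.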

Bacillus subtilis [21] = assay: Antibacterial activity against Bacillus subtilis OKB105 assessed as inhibition of surfactin production at 0.53 ug/mL after 28 hrs by LC-MS analysis relative to vehicle-treated control; format: functional; conditions: OKB105, 28 h; how it was run: as §4
Liver microsome = assay: Metabolic stability in mouse liver microsomes measured over 1 hr in absence of NADPH

For COc1ccnc(NC(=S)N2CCN(c3ncc(C(F)(F)F)cc3Cl)CC2)c1, the “growth inhibition (GI)” value (Escherichia coli [1]) was “Active”, the “growth inhibition (GI)” value (Candida albicans) was “inactive” and the “growth inhibition (GI)” value (Pseudomonas aeruginosa) was “inactive”. For the same compound, the “growth inhibition (GI)” value (Escherichia coli [2]) was “inactive”, the “growth inhibition (GI)” value (Escherichia coli [3]) was “inactive” and the “growth inhibition (GI)” value (Staphylococcus aureus [4]) was “Active”. The “growth inhibition (GI)” value (Staphylococcus aureus [5]) was “Active”, the IC50 [6] was 290 nM and the Activity (Bacillus subtilis [7]) was “inactive”. The “growth inhibition (GI)” value (Staphylococcus aureus [8]) was “Active”, the PPB [9] was 98.6% and the MIC (Staphylococcus aureus [10]) was over 57 µM. For the same compound, the Activity (Mus musculus) was “Non-toxic”, the MRT [11] was 3.4 h and the Vd [12] was 1.5 L/kg. It also gave an AUC(0-inf) [13] of 68900 ng·h/mL, a Cmax [14] of 17600 ng/mL and a half-life [15] of 2.4 h. The remaining at 2 h [16] was 100%, the permeability [17] was 1120 ×10⁻⁶ cm/s and the Stability [18] was “Stable”. For the same compound, the Activity (Bacillus subtilis [19]) was “inactive”, the inhibition at 1.1 µg/mL (Bacillus subtilis [20]) was 41% and the inhibition at 0.53 µg/mL (Bacillus subtilis [21]) was 33%. The Stability (Liver microsome) was “Stable”.
